Laboratory results published in ChEMBL document CHEMBL3046951, “Volatile constituents from the leaves of Callicarpa japonica Thunb. and their antibacterial activities” (2004).

Assays:
Assay type in all cases: functional
Escherichia coli [1] = test: Antimicrobial activity against Escherichia coli O157:H7 ATCC 43894 assessed as growth inhibition rate at 247 mg/l after 72 hr by spectrophotometry; conditions: O157:H7 ATCC 43894, 72 h, read-out: GI
Bacillus cereus [2] = test: Antimicrobial activity against Bacillus cereus ATCC 11778 assessed as growth inhibition rate at 21.52 mg/l after 72 hr by spectrophotometry; conditions: ATCC 11778, 72 h, read-out: GI
Outline: (§1)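 Pure volatile compounds (purity >95%; one at 90%) were tested against B. cereus ATCC 11778. The strain was grown at 30 °C in nutrient broth for 24 h, then subcultured for 18 h. Optical density was read in a Bioscreen C every 24 h for 72 h, with 10% Tween 80 as the control.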

Salmonella typhimurium [3] = test: Antimicrobial activity against Salmonella enterica subsp. enterica serovar Typhimurium ATCC 14028 assessed as growth inhibition rate at 107.52 mg/l after 72 hr by spectrophotometry; conditions: ATCC 14028, 72 h, read-out: GI
Outline: (§2)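 Salmonella Typhimurium ATCC 14028 grown in nutrient broth at 30 °C, precultured 24 h, then subcultured 1:100 for 18 h before testing. Single volatile compounds (>95% pure) were added. OD was read every 24 h over 72 h in a Bioscreen C, with 10% Tween 80 as the comparison control.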

Vibrio parahaemolyticus [4] = test: Antimicrobial activity against Vibrio parahaemolyticus ATCC 33844 assessed as growth inhibition rate at 21.52 mg/l after 72 hr by spectrophotometry; conditions: ATCC 33844, 72 h, read-out: GI
Staphylococcus aureus [5] = test: Antimicrobial activity against Staphylococcus aureus ATCC 25923 assessed as growth inhibition rate at 107.52 mg/l after 72 hr by spectrophotometry; conditions: ATCC 25923, 72 h, read-out: GI
Escherichia coli [6] = test: Antimicrobial activity against Escherichia coli O157:H7 ATCC 43894 assessed as growth inhibition rate at 61.12 mg/l after 72 hr by spectrophotometry; conditions: O157:H7 ATCC 43894, 72 h, read-out: GI
Outline: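 Authentic volatiles (>95% purity; 2,4-heptadienal 90%) tested against 18 h subcultures. Growth media: E. coli O157:H7 and S. aureus in tryptic soy broth at 37 °C; L. monocytogenes in tryptic soy broth at 30 °C; V. parahaemolyticus in tryptic soy broth + 3% NaCl at 37 °C; S. typhimurium in nutrient broth at 30 °C. Bioscreen C OD every 24 h for 72 h versus 10% Tween 80 control.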

Vibrio parahaemolyticus [7] = test: Antimicrobial activity against Vibrio parahaemolyticus ATCC 33844 assessed as growth inhibition rate at 61.12 mg/l after 72 hr by spectrophotometry; conditions: ATCC 33844, 72 h, read-out: GI
Vibrio parahaemolyticus [8] = test: Antimicrobial activity against Vibrio parahaemolyticus ATCC 33844 assessed as growth inhibition rate at 6.12 mg/l after 72 hr by spectrophotometry; conditions: ATCC 33844, 72 h, read-out: GI
Staphylococcus aureus [9] = test: Antimicrobial activity against Staphylococcus aureus ATCC 25923 assessed as growth inhibition rate at 21.52 mg/l after 72 hr by spectrophotometry; conditions: ATCC 25923, 72 h, read-out: GI
Bacillus cereus [10] = test: Antimicrobial activity against Bacillus cereus ATCC 11778 assessed as growth inhibition rate at 43 mg/l after 72 hr by spectrophotometry; conditions: ATCC 11778, 72 h, read-out: GI; outline: as §1
Staphylococcus aureus [11] = test: Antimicrobial activity against Staphylococcus aureus ATCC 25923 assessed as growth inhibition rate at 6.12 mg/l after 72 hr by spectrophotometry; conditions: ATCC 25923, 72 h, read-out: GI
Listeria monocytogenes [12] = test: Antimicrobial activity against Listeria monocytogenes ATCC 19111 assessed as growth inhibition rate at 61.12 mg/l after 72 hr by spectrophotometry; conditions: ATCC 19111, 72 h, read-out: GI
Outline: (§3)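 L. monocytogenes was grown at 30 °C in tryptic soy broth, subcultured for 18 h, and exposed to pure volatile compounds (>95% purity). Growth was followed by Bioscreen C optical density every 24 h for 72 h against a 10% Tween 80 control.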

Listeria monocytogenes [13] = test: Antimicrobial activity against Listeria monocytogenes ATCC 19111 assessed as growth inhibition rate at 21.52 mg/l after 72 hr by spectrophotometry; conditions: ATCC 19111, 72 h, read-out: GI; outline: as §3
Staphylococcus aureus [14] = test: Antimicrobial activity against Staphylococcus aureus ATCC 25923 assessed as growth inhibition rate at 61.12 mg/l after 72 hr by spectrophotometry; conditions: ATCC 25923, 72 h, read-out: GI
Escherichia coli [15] = test: Antimicrobial activity against Escherichia coli O157:H7 ATCC 43894 assessed as growth inhibition rate at 215.04 mg/l after 72 hr by spectrophotometry; conditions: O157:H7 ATCC 43894, 72 h, read-out: GI
Salmonella typhimurium [16] = test: Antimicrobial activity against Salmonella enterica subsp. enterica serovar Typhimurium ATCC 14028 assessed as growth inhibition rate at 247 mg/l after 72 hr by spectrophotometry; conditions: ATCC 14028, 72 h, read-out: GI; outline: as §2
Listeria monocytogenes [17] = test: Antimicrobial activity against Listeria monocytogenes ATCC 19111 assessed as growth inhibition rate at 215.04 mg/l after 72 hr by spectrophotometry; conditions: ATCC 19111, 72 h, read-out: GI; outline: as §3
Escherichia coli [18] = test: Antimicrobial activity against Escherichia coli O157:H7 ATCC 43894 assessed as growth inhibition rate at 21.52 mg/l after 72 hr by spectrophotometry; conditions: O157:H7 ATCC 43894, 72 h, read-out: GI
Staphylococcus aureus [19] = test: Antimicrobial activity against Staphylococcus aureus ATCC 25923 assessed as growth inhibition rate at 247 mg/l after 72 hr by spectrophotometry; conditions: ATCC 25923, 72 h, read-out: GI
Bacillus cereus [20] = test: Antimicrobial activity against Bacillus cereus ATCC 11778 assessed as growth inhibition rate at 107.52 mg/l after 72 hr by spectrophotometry; conditions: ATCC 11778, 72 h, read-out: GI; outline: as §1
Bacillus cereus [21] = test: Antimicrobial activity against Bacillus cereus ATCC 11778 assessed as growth inhibition rate at 6.12 mg/l after 72 hr by spectrophotometry; conditions: ATCC 11778, 72 h, read-out: GI; outline: as §1
Listeria monocytogenes [22] = test: Antimicrobial activity against Listeria monocytogenes ATCC 19111 assessed as growth inhibition rate at 43 mg/l after 72 hr by spectrophotometry; conditions: ATCC 19111, 72 h, read-out: GI; outline: as §3
Listeria monocytogenes [23] = test: Antimicrobial activity against Listeria monocytogenes ATCC 19111 assessed as growth inhibition rate at 6.12 mg/l after 72 hr by spectrophotometry; conditions: ATCC 19111, 72 h, read-out: GI; outline: as §3
Bacillus cereus [24] = test: Antimicrobial activity against Bacillus cereus ATCC 11778 assessed as growth inhibition rate at 215.04 mg/l after 72 hr by spectrophotometry; conditions: ATCC 11778, 72 h, read-out: GI; outline: as §1
Salmonella typhimurium [25] = test: Antimicrobial activity against Salmonella enterica subsp. enterica serovar Typhimurium ATCC 14028 assessed as growth inhibition rate at 61.12 mg/l after 72 hr by spectrophotometry; conditions: ATCC 14028, 72 h, read-out: GI
Vibrio parahaemolyticus [26] = test: Antimicrobial activity against Vibrio parahaemolyticus ATCC 33844 assessed as growth inhibition rate at 215.04 mg/l after 72 hr by spectrophotometry; conditions: ATCC 33844, 72 h, read-out: GI
Salmonella typhimurium [27] = test: Antimicrobial activity against Salmonella enterica subsp. enterica serovar Typhimurium ATCC 14028 assessed as growth inhibition rate at 215.04 mg/l after 72 hr by spectrophotometry; conditions: ATCC 14028, 72 h, read-out: GI; outline: as §2
Staphylococcus aureus [28] = test: Antimicrobial activity against Staphylococcus aureus ATCC 25923 assessed as growth inhibition rate at 43 mg/l after 72 hr by spectrophotometry; conditions: ATCC 25923, 72 h, read-out: GI
Vibrio parahaemolyticus [29] = test: Antimicrobial activity against Vibrio parahaemolyticus ATCC 33844 assessed as growth inhibition rate at 107.52 mg/l after 72 hr by spectrophotometry; conditions: ATCC 33844, 72 h, read-out: GI
Salmonella typhimurium [30] = test: Antimicrobial activity against Salmonella enterica subsp. enterica serovar Typhimurium ATCC 14028 assessed as growth inhibition rate at 21.52 mg/l after 72 hr by spectrophotometry; conditions: ATCC 14028, 72 h, read-out: GI; outline: as §2
Salmonella typhimurium [31] = test: Antimicrobial activity against Salmonella enterica subsp. enterica serovar Typhimurium ATCC 14028 assessed as growth inhibition rate at 43 mg/l after 72 hr by spectrophotometry; conditions: ATCC 14028, 72 h, read-out: GI; outline: as §2

CCC/C=C/C=O
inhibition of growth at 247 µg/mL (Escherichia coli [1]): 99.9%
inhibition of growth at 21.52 µg/mL (Bacillus cereus [2]): 91.3%
inhibition of growth at 107.52 µg/mL (Salmonella typhimurium [3]): 98.9%
inhibition of growth at 21.52 µg/mL (Vibrio parahaemolyticus [4]): 99.6%
inhibition of growth at 107.52 µg/mL (Staphylococcus aureus [5]): 96.7%
inhibition of growth at 61.12 µg/mL (Escherichia coli [6]): 47.5%
inhibition of growth at 61.12 µg/mL (Vibrio parahaemolyticus [7]): 99.8%
inhibition of growth at 6.12 µg/mL (Vibrio parahaemolyticus [8]): 84.7%
inhibition of growth at 21.52 µg/mL (Staphylococcus aureus [9]): 28.7%
inhibition of growth at 43 µg/mL (Bacillus cereus [10]): 91.8%
inhibition of growth at 6.12 µg/mL (Staphylococcus aureus [11]): 29.2%
inhibition of growth at 61.12 µg/mL (Listeria monocytogenes [12]): 81.2%
inhibition of growth at 21.52 µg/mL (Listeria monocytogenes [13]): 32%
inhibition of growth at 61.12 µg/mL (Staphylococcus aureus [14]): 72.6%
inhibition of growth at 215.04 µg/mL (Escherichia coli [15]): 97.3%
inhibition of growth at 247 µg/mL (Salmonella typhimurium [16]): 98.7%
inhibition of growth at 215.04 µg/mL (Listeria monocytogenes [17]): 99.8%
inhibition of growth at 21.52 µg/mL (Escherichia coli [18]): 8.2%
inhibition of growth at 247 µg/mL (Staphylococcus aureus [19]): 100%
inhibition of growth at 107.52 µg/mL (Bacillus cereus [20]): 100%
inhibition of growth at 6.12 µg/mL (Bacillus cereus [21]): 90.5%
inhibition of growth at 43 µg/mL (Listeria monocytogenes [22]): 45.3%
inhibition of growth at 6.12 µg/mL (Listeria monocytogenes [23]): 31%
inhibition of growth at 215.04 µg/mL (Bacillus cereus [24]): 100%
inhibition of growth at 61.12 µg/mL (Salmonella typhimurium [25]): 98.5%
inhibition of growth at 215.04 µg/mL (Vibrio parahaemolyticus [26]): 99.8%
inhibition of growth at 215.04 µg/mL (Salmonella typhimurium [27]): 99.4%
inhibition of growth at 43 µg/mL (Staphylococcus aureus [28]): 44.3%
inhibition of growth at 107.52 µg/mL (Vibrio parahaemolyticus [29]): 99.8%
inhibition of growth at 21.52 µg/mL (Salmonella typhimurium [30]): 63%
inhibition of growth at 43 µg/mL (Salmonella typhimurium [31]): 83.4%
